Values joined by “and” are separate entries in the source; they are usually repeats but may differ in a detail not shown here. Identical values can stand only once. Like-named read-outs stand apart in the source and are kept apart here.

The conditions of data set [1]: cited from earlier work.
For a further data set, the system named is P-gp. To be noted: cited from earlier work.
The test system of the next data set is high-grade gliomas. To be noted: in combination with bevacizumab, twelve patients; cited from earlier work.
The nature of data set [2]: Clearance predicted for the mouse by body surface area scaling. To be noted: body surface area scaling from dog and rat.
Data set [3] in a line: Plasma and brain pharmacokinetics of panobinostat in CD-1 female mice. In kind it is in vivo. Put shortly: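 Single tail-vein dose of 15 mg/kg (3 mg/mL in PBS with 20% DMSO and 20% PEG-400) given to 12 mice, with 3 killed at each of 1, 2, 4 and 7 h. Heparinized plasma and brains frozen at −80 °C. LC–MS with internal standard, using 9-point 1–500 ng/mL calibration fitted by 1/x2 regression. Cmax taken as highest observed concentration, AUC1–7 by trapezoidal rule, and clearance from a […] model.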

For the next data set, the system named is human DIPG cell lines. The conditions noted are these: cited from earlier work.
The conditions of data set [4]: human plasma; cited from earlier work.
For data set [5] the following is noted: rat; cited from earlier work.
The conditions of data set [6]: cited from earlier work. This is another data set of the same source.
A further data set relates to refractory solid tumors. The conditions noted are these: 9 pediatric patients; cited from earlier work.
The conditions of data set [7]: dog; cited from earlier work.
On the set-up of data set [8]: species or system human.
Another data set deals with DIPG cultures. To be noted: cited from earlier work.
The conditions of data set [9]: cited from earlier work. This is another data set of the same source.
The nature of data set [10]: Protein binding in murine plasma. In kind it is in vitro ADME. To be noted: murine plasma compartment.
The conditions of data set [11]: IP and IV administration; cited from earlier work.
The conditions of data set [12]: murine plasma; cited from earlier work.
The conditions of data set [13]: cited from earlier work. This is another data set of the same source.
Setting [14] is: female, CD-1, mouse, brain, intravenous, 15 mg/kg.
Where [15] appears, read: female, CD-1, mouse, brain, iv, 15 mg/kg.
[16] abbreviates: female, CD-1, mouse, brain/plasma, iv, 15 mg/kg.
[17] abbreviates: female, CD-1, mouse, plasma, intravenous, 15 mg/kg.
[18] abbreviates: female, CD-1, mouse, plasma, iv, 15 mg/kg.
The mark [19] stands for this setting: intraperitoneal injection, single time-point 4 h.

Take `Cc1nc(Nc2ncc(C(=O)Nc3c(C)cccc3Cl)s2)cc(N2CCN(CCO)CC2)n1` [dasatinib]: the “concentrations in the brain after inhibition of P-gp with everolimus” value in data set [1] was “increased concentrations”.

Turning to `COc1cc2c(Nc3ccc(Br)cc3F)ncnc2cc1OCC1CCN(C)CC1` [vandetanib], in [1], the “concentrations in the brain after inhibition of P-gp with everolimus” value is on record as “increased concentrations”.

The Cmax is the peak of the concentration-time curve. One may read the Vd as a proportionality between amount in the body and measured concentration, not a real space. A low value points to confinement near the circulation. The Kp is the ratio of the level in a tissue or fluid to that in plasma or blood. A word on the clearance: it is the rate of elimination divided by the concentration. Read a high clearance as efficient removal. Usually AUC stands for concentration integrated over time. A high value points to more exposure. For orientation: IC50 means the concentration that inhibits the measured activity by half. On to `Cc1[nH]c2ccccc2c1CCNCc1ccc(/C=C/C(=O)NO)cc1` [panobinostat, 2-hydroxypropanoic acid, compound with 2-(E)-Nhydroxy-3-[4-[[[2-(2-methyl-1H-indol-3-yl)ethyl]amino]methyl]phenyl]-2-propenamide], for which the P-gp substrate status entry with P-gp was “substrate of P-gp”. In the data set with high-grade gliomas, the “median progression free survival (PFS)” value is on record as 4.3 months, the “patients achieving a partial response” value is “Three” and the “patients with stable disease” value is recorded as 6 patients. Also, in [2], the “clearance predicted in the mouse” value was 918 mL/min/kg. Besides, the “AUC1–7 for brain” value in data set [3] (15 mg/kg IV, mice, trapezoidal rule, 1 h to 7 h) was 250 ng·h/g. Besides, in [3] (setting [14]), the concentration at 1 h is 60.5 ng/g and 63.2 ng/mL and 181 nM; the concentration at 2 h was 42.9 ± 5.4 ng/g; the concentration at 4 h was found to be 33.2 ± 6.1 ng/g; the concentration at 7 h is 28.1 ng/g and 29.4 ng/mL and 84.1 nM. In data set [3] (setting [15]), the peak concentration (Cmax) was 72.4 ng/g and the distribution volume (Vd) was determined as 49.8 L/kg. In data set [3] (setting [16]), the concentration ratio (Kp) is 2.63, the Kp at 1 h is 2.22, the Kp at 2 h stood at 5.67 and the Kp at 4 h was 22.4. The concentration ratio (Kp) at 7 h in data set [3] (setting [16]) was 12.1. In data set [3] (setting [17]), the volume of distribution (Vd) came to 53.8 L/kg, the clearance is 967 mL/min/kg, the concentration at 1 h came to 27.3 ± 2.5 ng/mL and the concentration at 2 h was determined as 7.56 ± 1.8 ng/mL. In data set [3] (setting [17]), this molecule displayed a concentration at 4 h of 1.48 ± 0.56 ng/mL and a concentration at 7 h of 2.33 ± 1.18 ng/mL. In data set [3] (setting [18]), this molecule had an exposure (AUC) of 95 ng·h/mL, a Cmax of 132 ng/mL, a Vd of 140 L/kg and a clearance of 1360 mL/min/kg. Besides, in the data set with human DIPG cell lines (prior DIPG models), the 50% inhibitory concentration (IC50) was 28.3 nM. Besides, in the data set with human DIPG cell lines (range in human DIPG cell lines), the IC50 is 12.1 to 28.3 nM. In addition, the protein binding in [4] is reported as 75–90%. In addition, in data set [5], the volume of distribution was 40.2 L/kg. Besides, the “brainstem concentration relative to cerebral cortex (times)” value in data set [6] is “more than 7”. In [6] (setting [19]), the “concentration in brainstem tumor tissue” value is given as 550 ± 51 nM and the “concentration in cerebral cortex” value was 70 ± 10 nM. For the same molecule, in the data set on refractory solid tumors, the objective response entry is recorded as “No patient had an objective response”, the “patients with stable disease” value is 3 patients and the tolerability entry is reported as “acceptable tolerability”. In addition, the volume of distribution in data set [7] is given as 42 L/kg. Also, the “expected human brain nanomolar concentration” value in data set [8] (corresponding to 45.95 ng/g) is “approximately 142.2 nM”. Besides, the “expected human brain concentration” value in [8] (pediatric Cmax 20.7 ng/mL x brain to plasma ratio 2.22) is given as “approximately 45.95 ng/g”. Besides, the “DIPG cultures demonstrating sensitivity” value in the data set on DIPG cultures was 12 of the 16. In addition, the “brain penetration in clinical reports” value in data set [9] is reported as “minimal to no brain penetration”. Further, the “concentrations in the CSF” value in data set [9] (prior studies) is “negligible concentrations”. Further, the “drug unbound in plasma” value in data set [10] is reported as 40%. For the same molecule, the “concentrations in xenograft, intestine, bladder, and heart tissue versus plasma” value in data set [11] is on record as “higher concentrations”. Also, in data set [12], the protein binding entry is “approximately 60%”. In addition, in [13], the BCS class result is reported as “Class II”, the “permeability (BCS)” value is recorded as “high permeability” and the “solubility (BCS)” value is given as “low solubility”.

Values taken from publication PMC8896403 (Cancer chemotherapy and pharmacology, 2021).
